By EC50 is commonly meant the concentration at which the effect is half-maximal. A word on the IC50: it is the concentration at which inhibition is half-maximal.

These results are taken from ChEMBL document CHEMBL4828730, “Gemfibrozil derivatives as activators of soluble guanylyl cyclase - A structure-activity study” (Eur J Med Chem, 2021).

Assay [1] deals with T1, Soluble guanylate cyclase alpha1/beta1 complex (Homo sapiens) (UniProt Q02153+Q02108). In words: (§1) Activation of full length human sGC alpha1/beta1 subunit containing heme in ferric state expressed in Sf9 insect cells using […] incubated for 15 mins by [32P]GTP assay. The essentials: (§2)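 Reaction started at 37°C with 1 mM GTP/[α-32P]GTP for 15 min, then stopped by zinc carbonate precipitation. Single-dose test at 100 μM relative to vehicle; concentration-response gives EC50 as mean ± SD.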

Assay [2] concerns the target T2, Soluble guanylate cyclase alpha1/beta1 complex (Homo sapiens, UniProt Q02108+Q02153).
T2 sequence (Q02153 whole entry): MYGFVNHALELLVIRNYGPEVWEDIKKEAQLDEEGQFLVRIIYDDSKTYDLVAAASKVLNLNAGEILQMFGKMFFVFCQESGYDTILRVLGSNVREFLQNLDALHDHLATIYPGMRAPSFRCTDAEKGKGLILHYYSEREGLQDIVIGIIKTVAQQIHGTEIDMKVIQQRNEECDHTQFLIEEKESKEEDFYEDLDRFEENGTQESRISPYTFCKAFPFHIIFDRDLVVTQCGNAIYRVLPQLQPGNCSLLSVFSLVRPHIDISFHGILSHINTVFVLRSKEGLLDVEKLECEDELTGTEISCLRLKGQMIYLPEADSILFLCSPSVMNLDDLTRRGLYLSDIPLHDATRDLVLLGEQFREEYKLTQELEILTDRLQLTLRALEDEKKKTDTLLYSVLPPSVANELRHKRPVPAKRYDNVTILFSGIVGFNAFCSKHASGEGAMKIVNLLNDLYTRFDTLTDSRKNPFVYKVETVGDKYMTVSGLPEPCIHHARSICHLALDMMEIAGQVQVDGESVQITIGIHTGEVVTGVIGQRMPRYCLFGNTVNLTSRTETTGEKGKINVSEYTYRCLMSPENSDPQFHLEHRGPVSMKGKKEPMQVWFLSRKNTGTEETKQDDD
T2 sequence (Q02108 whole entry): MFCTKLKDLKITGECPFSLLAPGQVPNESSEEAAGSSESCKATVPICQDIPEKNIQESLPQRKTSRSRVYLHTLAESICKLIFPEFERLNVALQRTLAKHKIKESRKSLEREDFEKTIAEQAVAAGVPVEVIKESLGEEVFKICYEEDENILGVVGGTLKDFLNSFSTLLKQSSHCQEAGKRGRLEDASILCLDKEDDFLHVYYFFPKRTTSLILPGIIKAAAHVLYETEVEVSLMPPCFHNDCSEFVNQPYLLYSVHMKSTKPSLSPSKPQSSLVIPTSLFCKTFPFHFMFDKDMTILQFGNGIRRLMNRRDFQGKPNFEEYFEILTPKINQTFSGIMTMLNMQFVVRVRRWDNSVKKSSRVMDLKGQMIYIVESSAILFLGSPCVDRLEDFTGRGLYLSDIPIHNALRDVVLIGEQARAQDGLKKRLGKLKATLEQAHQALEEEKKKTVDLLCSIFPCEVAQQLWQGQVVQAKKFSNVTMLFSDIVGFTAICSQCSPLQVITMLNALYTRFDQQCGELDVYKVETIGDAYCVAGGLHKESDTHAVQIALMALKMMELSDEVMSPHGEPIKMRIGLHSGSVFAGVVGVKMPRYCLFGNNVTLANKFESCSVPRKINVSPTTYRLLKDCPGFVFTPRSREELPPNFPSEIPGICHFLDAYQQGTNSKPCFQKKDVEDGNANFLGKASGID
The description is as §1. The essentials:
as §2

Assay [3] concerns the target T1, Soluble guanylate cyclase alpha1/beta1 complex (Homo sapiens). In words: Activation of full length human sGC alpha1/beta1 subunit containing heme in ferric state expressed in Sf9 insect cells using […] incubated for 15 mins at 100 uM incubated for 10 mins by [32P]GTP assay relative to control. The conditions noted are these: filed as activator. An outline of the steps:
as §2

The test system of assay [4] is Thoracic aorta. The assay can be described thus: Vasodilation activity in C57Bl6 mouse thoracic aorta assessed as inhibition of phenylephrine-induced contractions. Format: functional, tissue-based. The conditions noted are these: for minimal effective concentration: read-out: MEC. An outline of the steps:
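Isolated mouse aortic rings on a wire myograph, equilibrated 80 min in carbogen-gassed Krebs-Henseleit pH 7.4. Rings were precontracted with 500 nM phenylephrine plus 100 nM 5-hydroxytryptamine to submaximal tension, then given cumulative compound doses while isometric tension was recorded. IC50 was derived by nonlinear regression.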

Calls of active or inactive are those of the source. No cut-off for these calls is given here.

In the case of `CCCC(=O)N(CCCC(C)(C)C(=O)O)c1cc(C)ccc1C`, the outcome in assay [1] was inactive.

Take `CCCCCC(=O)N(CCCC(C)(C)C(=O)O)c1cc(C)ccc1C`: the outcome in assay [1] was inactive.

Turning to `O=C(O)CCCCCSc1ccccc1`, the outcome in assay [1] was inactive.

With `CCNC(=O)C(C)(C)CCCOc1cc(C)ccc1C`, the result in assay [1] was inactive.

Take `CNC(=O)C(C)(C)CCCOc1cc(C)ccc1C`: in assay [1], the outcome was inactive.

Turning to `CCCCCCNC(=O)C(C)(C)CCCOc1cc(C)ccc1C`, in assay [1], the result was inactive.

For `CCC(CCCOc1cc(C)ccc1C)C(=O)O` (stereo not given), the result in assay [1] was inactive.

On to `Cc1ccc(C)c(OCCCC(=O)O)c1`, for which the outcome in assay [1] was inactive.

As for `Cc1ccccc1OCCCC(C)(C)C(=O)O`, the result in assay [1] was inactive.

In assay [2], `Cc1ccc(C)c(N(CCCC(C)(C)C(=O)O)C(=O)CCCCC(=O)N(CCCC(C)(C)C(=O)O)c2cc(C)ccc2C)c1` yielded an EC50 of 119 µM. The fold change (FC) in assay [3] is 2.2. In assay [4], the IC50 stood at 261 µM and the minimal effective concentration was 10 µM.

As for `Cc1ccc(C(C)C)c(OCCCC(C)(C)C(=O)O)c1`, the EC50 in assay [2] is 166 µM. In addition, the fold change (FC) in assay [3] turned out to be 2.6. Moreover, in assay [4], the IC50 came to 71 µM and the minimal effective concentration was 10 µM.

With `Cc1ccc(C)c(OCCCC(C)(C)C(N)=O)c1`, the result in assay [1] was inactive.

`Cc1ccc(C)c(NCCCC(C)(C)C(=O)O)c1` returned an EC50 in assay [2] of 50 µM. In assay [3], this compound registered a fold change (FC) of 2.9. Moreover, in assay [4], the IC50 came to 721 µM and the minimal effective concentration stood at 100 µM.

Take `Cc1ccc(C)c(OCCCC(C)(C)C(=O)NCCNC(=O)C(C)(C)CCCOc2cc(C)ccc2C)c1`: the outcome in assay [1] was inactive.

Turning to `O=C(O)CCCCCOc1ccccc1`, the outcome in assay [1] was inactive.

On to `Cc1ccc(C)c(OCCCCCC(=O)O)c1`, for which, in assay [2], the EC50 was determined as 389 µM. The fold change (FC) in assay [3] stood at 2.1. In addition, in assay [4], the half-maximal inhibitory concentration (IC50) was more than 1000 µM and the minimal effective concentration was 300 µM.

Consider `CCCCNC(=O)C(C)(C)CCCOc1cc(C)ccc1C`, for which, in assay [1], the outcome was inactive.

As for `Cc1ccc(C)c(OCCCC(C)(C)C(=O)NCCCCNC(=O)C(C)(C)CCCOc2cc(C)ccc2C)c1`, in assay [1], the result was inactive.

With `Cc1ccc(C)c(OCCCC(C)(C)C(=O)O)c1` [GEMFIBROZIL], the concentration for a half-maximal effect (EC50) in assay [2] amounted to 624 µM. For the same compound, the fold change (FC) in assay [3] was found to be 4. Besides, in assay [4], the IC50 was found to be 310 µM and the minimal effective concentration worked out at 30 µM.

On to `Cc1ccc(C)c(OCC(=O)O)c1`, for which the outcome in assay [1] was inactive.

The compound `Cc1ccc(C)c(OCCCCC(=O)O)c1` showed an EC50 in assay [2] of 707 µM. In assay [3], this compound gave a fold change (FC) of 2.9. For the same compound, in assay [4], the IC50 is 812 µM and the minimal effective concentration turned out to be 100 µM.

Take `CCCCCCC(CCCOc1cc(C)ccc1C)C(=O)O` (stereo not given): in assay [2], the EC50 stood at 128 µM. In assay [3], this compound returned a fold change (FC) of 4.1. In assay [4], the IC50 stood at 45 µM and the minimal effective concentration was determined as 10 µM.

As for `CC(=O)N(CCCC(C)(C)C(=O)O)c1cc(C)ccc1C`, the result in assay [1] was inactive.

On to `Cc1ccc(C)c(OCCCC(C)(C)C(=O)NCCCCCCNC(=O)C(C)(C)CCCOc2cc(C)ccc2C)c1`, for which the result in assay [1] was inactive.
